According to ChEMBL document CHEMBL1123123, “Orally absorbable cephalosporin antibiotics. 2. Structure-activity studies of bicyclic glycine derivatives of 7-aminodeacetoxycephalosporanic acid” (1985):
In brackets after ≈: the same amount, converted by molar mass.

Key:
Format in all cases: functional
Streptococcus = assay: The compound was tested for antibacterial activity against Streptococcus group D X66.
Staphylococcus aureus [1] = assay: Antibacterial activity against penicillin G resistant Staphylococcus aureus V41.
Procedure, shortened: (§1)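 Agar dilution susceptibility test following a previously published method; value recorded as MIC. Racemic compounds were separated by preparative HPLC and only the R epimers were tested.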

[2] = tested on: Staphylococcus epidermidis; assay: The compound was tested for antibacterial activity against Staphylococcus epidermidis EP11.
Streptococcus pyogenes = assay: The compound was tested for antibacterial activity against Streptococcus pyogenes C203.
Staphylococcus aureus [3] = assay: Antibacterial activity against methicillin resistant Staphylococcus aureus S13E.; procedure, shortened: as §1
Haemophilus influenzae [4] = assay: The compound was tested for antibacterial activity against sensitive Haemophilus influenzae C.L.
Streptococcus pneumoniae = assay: The compound was tested for antibacterial activity against Streptococcus pneumoniae Park.
Staphylococcus aureus [5] = assay: Antibacterial activity against penicillin G sensitive Staphylococcus aureus X1.1
Staphylococcus aureus [6] = assay: Antibacterial activity against methicillin resistant Staphylococcus aureus X400.; procedure, shortened: as §1
Haemophilus influenzae [7] = assay: The compound was tested for antibacterial activity against resistant Haemophilus influenzae 76.; procedure, shortened: as §1
Staphylococcus aureus [8] = assay: Aantibacterial activity against methicillin resistant Staphylococcus aureus S13E.; procedure, shortened: as §1
Mus musculus [9] = assay: Dose administered orally in mice infected with Staphylococcus aureus.; settings: po
Procedure, shortened: (§2)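 Mice were used in groups of 10 and inoculated with S. aureus, S. pyogenes or S. pneumoniae. Drug was given orally or subcutaneously at 1 and 5 h after inoculation. The ED50 was determined from the dosed groups.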

Mus musculus [10] = assay: Dose administered subcutaneously in mice infected with Streptococcus pneumoniae; settings: sc; procedure, shortened: as §2
Mus musculus [11] = assay: Dose administered subcutaneously in mice infected with Streptococcus pyogenes; settings: sc; procedure, shortened: as §2
Mus musculus [12] = assay: Dose administered orally in mice infected with Streptococcus pyogenes.; settings: po; procedure, shortened: as §2
Mus musculus [13] = assay: Dose administered subcutaneously in mice infected with Staphylococcus aureus.; settings: sc; procedure, shortened: as §2
Mus musculus [14] = assay: Dose administered orally in mice infected with Streptococcus pneumoniae; settings: po; procedure, shortened: as §2

Compound	MIC (Streptococcus)	MIC (Staphylococcus aureus [1])	MIC [2]	MIC (Streptococcus pyogenes)	MIC (Staphylococcus aureus [3])	MIC (Haemophilus influenzae [4])	MIC (Streptococcus pneumoniae)	MIC (Staphylococcus aureus [5])	MIC (Staphylococcus aureus [6])	MIC (Haemophilus influenzae [7])	MIC (Staphylococcus aureus [8])	ED50 (Mus musculus [9])	ED50 (Mus musculus [10])	ED50 (Mus musculus [11])	ED50 (Mus musculus [12])	ED50 (Mus musculus [13])	ED50 (Mus musculus [14])
CC1=C(C(=O)O)N2C(=O)C(NC(=O)C(N)c3cc4sccc4s3)C2SC1 (stereo not drawn)	> 64 µg/mL	32 µg/mL (≈ 78.1 µM)	16 µg/mL (≈ 39.1 µM)	0.25 µg/mL (≈ 0.61 µM)	64 µg/mL (≈ 156 µM)	64 µg/mL (≈ 156 µM)	1 µg/mL (≈ 2.44 µM)	0.5 µg/mL (≈ 1.22 µM)	> 64 µg/mL	2 µg/mL (≈ 4.88 µM)	–	–	–	–	–	–	–
CC1=C(C(=O)O)N2C(=O)C(NC(=O)C(N)c3cccc4c(C)csc34)C2SC1 (stereo not drawn)	64 µg/mL (≈ 153 µM)	16 µg/mL (≈ 38.3 µM)	8 µg/mL (≈ 19.2 µM)	1 µg/mL (≈ 2.4 µM)	–	8 µg/mL (≈ 19.2 µM)	2 µg/mL (≈ 4.79 µM)	2 µg/mL (≈ 4.79 µM)	64 µg/mL (≈ 153 µM)	1 µg/mL (≈ 2.4 µM)	64 µg/mL (≈ 153 µM)	–	–	–	–	–	–
CC1=C(C(=O)O)N2C(=O)C(NC(=O)C(N)c3cc4ccsc4s3)C2SC1 (stereo not drawn)	> 64 µg/mL	32 µg/mL (≈ 78.1 µM)	4 µg/mL (≈ 9.77 µM)	0.25 µg/mL (≈ 0.61 µM)	16 µg/mL (≈ 39.1 µM)	8 µg/mL (≈ 19.5 µM)	0.5 µg/mL (≈ 1.22 µM)	0.5 µg/mL (≈ 1.22 µM)	> 64 µg/mL	2 µg/mL (≈ 4.88 µM)	–	–	–	–	–	–	–
CC1=C(C(=O)O)N2C(=O)C(NC(=O)C(N)c3cccc4sccc34)C2SC1 (stereo not drawn)	64 µg/mL (≈ 159 µM)	16 µg/mL (≈ 39.7 µM)	16 µg/mL (≈ 39.7 µM)	0.25 µg/mL (≈ 0.62 µM)	64 µg/mL (≈ 159 µM)	4 µg/mL (≈ 9.91 µM)	1 µg/mL (≈ 2.48 µM)	2 µg/mL (≈ 4.96 µM)	64 µg/mL (≈ 159 µM)	2 µg/mL (≈ 4.96 µM)	–	–	–	–	–	–	–
CC1=C(C(=O)O)N2C(=O)C(NC(=O)C(N)c3ccc4sccc4c3)C2SC1 (stereo not drawn)	64 µg/mL (≈ 159 µM)	4 µg/mL (≈ 9.91 µM)	2 µg/mL (≈ 4.96 µM)	0.125 µg/mL (≈ 0.31 µM)	64 µg/mL (≈ 159 µM)	8 µg/mL (≈ 19.8 µM)	0.5 µg/mL (≈ 1.24 µM)	0.5 µg/mL (≈ 1.24 µM)	64 µg/mL (≈ 159 µM)	4 µg/mL (≈ 9.91 µM)	–	–	–	–	–	–	–
CC(=O)N1CCc2cc(C(N)C(=O)NC3C(=O)N4C(C(=O)O)=C(C)CSC34)ccc21 (stereo not drawn)	64 µg/mL (≈ 149 µM)	64 µg/mL (≈ 149 µM)	8 µg/mL (≈ 18.6 µM)	1 µg/mL (≈ 2.32 µM)	64 µg/mL (≈ 149 µM)	16 µg/mL (≈ 37.2 µM)	1 µg/mL (≈ 2.32 µM)	2 µg/mL (≈ 4.65 µM)	64 µg/mL (≈ 149 µM)	8 µg/mL (≈ 18.6 µM)	–	0.85 mg/kg	10.6 mg/kg	0.79 mg/kg	2.6 mg/kg	2.11 mg/kg	9.3 mg/kg
CC1=C(C(=O)O)N2C(=O)[C@@H](NC(=O)[C@H](N)c3ccccc3)[C@H]2SC1 [CEPHALEXIN ANHYDROUS]	–	–	32 µg/mL (≈ 92.1 µM)	0.5 µg/mL (≈ 1.44 µM)	–	8 µg/mL (≈ 23 µM)	2 µg/mL (≈ 5.76 µM)	4 µg/mL (≈ 11.5 µM)	–	8 µg/mL (≈ 23 µM)	–	0.9 mg/kg	30.5 mg/kg	2.9 mg/kg	1.77 mg/kg	1.66 mg/kg	37 mg/kg
